Measurements gathered from unrelated publications.
Lines come from different studies, so protocols differ.
Effect on: cell growth or viability

SMILES	cell line	technique	concentration	time	endpoint	value
CC(C)c1ccccc1[C@@H]1CCCN1C1CC2(CCN(c3ccc(C(=O)NS(=O)(=O)c4ccc(NC[C@H]5CC[C@](C)(O)CC5)c([N+](=O)[O-])c4)c(Oc4cnc5[nH]ccc5c4)c3)CC2)C1	KMS-12-PE	ATP luminescence	–	48 h	IC50	0.86 nM
Cc1noc2c1-c1ccccc1C(c1ccc(Cl)cc1)=N[C@H]2CC(N)=O	MV4-11	ATP luminescence	–	72 h	IC50	412 nM
Cn1cc(-n2cnc3c(NCc4nc5cc(Cl)c(Cl)cc5[nH]4)nc(N4CCOCC4)nc32)cn1	MDA-MB-468	–	–	5 days	EC50	9.21 nM
C=CC(=O)NC1CCN(c2ncc3ncnc(Nc4ccc(Oc5ccc6c(c5)ncn6C)c(C)c4)c3n2)CC1	647-V	–	–	–	EC50	2320 nM
Cc1c(C(=O)O)ccc2c3n(nc12)[C@@H]1[C@H](C3)N(CC2CC2)[C@@]2(C(=O)Nc3cc(Cl)ccc32)[C@H]1c1cccc(Cl)c1F	human Fibroblast	ATP luminescence	–	–	IC50	12 nM
Cc1nc(Nc2ccc3c(c2)/C(=C/c2ccccc2C)C(=O)N3)c2ccccc2n1	BEAS-2B	MTT	–	–	IC50	8740 nM
CC1(C)CCC(CN2CCN(c3ccc(C(=O)NS(=O)(=O)c4ccc(NCC5CCOCC5)c([N+](=O)[O-])c4)c(Oc4cnc5[nH]ccc5c4)c3)CC2)=C(c2ccc(Cl)cc2)C1	MV4-11	ATP luminescence	–	48 h	IC50	12 nM
Cc1nc(Nc2ccc3c(c2)CC(=O)N3)c2ccccc2n1	BEAS-2B	MTT	–	–	IC50	8760 nM
C[C@@H]1CN(c2ccc(-c3cc(C(=O)NCCOCCOCCOCCOCCOCCOCCNC(=O)/C=C/c4[nH]cc(C(=O)N[C@@H](CC(N)=O)c5ccc(F)c(Cl)c5)c4-c4ccc(Cl)cc4F)ccc3F)cc2NC(=O)c2ccc(F)cc2C(F)(F)F)C[C@H](C)N1C	MV4-11	–	4.64 µM	5 days	viability	43.9%
Cc1nc(Nc2ccc3c(c2)/C(=C/c2ccccc2)C(=O)N3C)c2ccccc2n1	BEAS-2B	MTT	–	–	IC50	20100 nM
CN1Cc2c(N)cccc2C(=O)N1C1CCC(=O)NC1=O (stereo not drawn)	MV4-11	CCK-8	–	96 h	IC50	< 330 nM
COc1cc2ncnc(Nc3ccc4c(c3)/C(=C/c3ccccc3)C(=O)N4)c2cc1OC	BEAS-2B	MTT	–	–	IC50	17500 nM
C=CC(=O)N1C[C@@H](n2nc(C#Cc3c(F)cc4c(ncn4C4CC4)c3F)c(C(N)=O)c2NC)C[C@@H]1COC	RBE	MTT	–	72 h	IC50	> 1000 nM
Cc1nc(Nc2ccc3c(c2)C(C)(C)C(=O)N3)c2ccccc2n1	BEAS-2B	MTT	–	–	IC50	38400 nM
C[C@@H]1CN(c2ccc(-c3cc(C(=O)NCCOCCOCCOCCOCCNC(=O)Cn4cc(-c5[nH]cc(C(=O)N[C@@H](CC(N)=O)c6ccc(F)c(Cl)c6)c5-c5ccc(Cl)cc5F)cn4)ccc3F)cc2NC(=O)c2c[nH]c(=O)cc2C(F)(F)F)C[C@H](C)N1C	MV4-11	–	4.64 µM	5 days	viability	27%
